Measured values from ChEMBL document CHEMBL1156133, “Losartan-antioxidant hybrids: novel molecules for the prevention of hypertension-induced cardiovascular damage” (J Med Chem, 2009).
The source made the active and inactive calls. No cut-off for these calls is given here.

Experiments:
VSMC = test: Displacement of [125I]angiotensin II from angiotensin 2 receptor in Wistar rat VSMC cells by gamma-counter; type: cell-based; design: concentration or dose not given beside the values
In short: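 Rat aortic VSMC (collagenase-derived primary cultures, passages 3-5) resuspended in Tris-glucose-NaCl buffer pH 7.4 at 0.5 μg/μL protein; 125 μg protein incubated 45 min with 0.15 nM 125I-angiotensin II plus compound. Bound separated by centrifugation, pellet washed with cold 0.15 M NaCl, gamma counted; nonspecific binding with 10^-4 M angiotensin II.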

[1] = Antioxidant activity assessed as inhibition of oxidation of chromogen (ABTS) measured per mmol/L of product by total antioxidant assay; type: functional
In short: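 Total antioxidant status kit: inhibition of ABTS oxidation by metmyoglobin and hydrogen peroxide, followed at 600 nm absorbance; antioxidant ability proportional to absorbance reduction, expressed as mM. Compounds tested at 1 mmol/L.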

Rattus norvegicus [2] = test: Antihypertensive activity in Wistar rat assessed as normalization of L-NAME-induced HNE-lysine accumulation in vessel walls at 30 mg/kg/day, po for 4 weeks in presence of losartan; type: functional, organism-based
In short: (§1)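 Male Wistar rats on L-NAME in drinking water (20 mg/kg/day) for 8 weeks, treatments in drinking water for the last 4 weeks. Thoracic aorta lysates run on SDS-PAGE and Western blotted for collagen type I, fibronectin or HNE-lysine, with β-tubulin as loading control; ECL detection, densitometry. Expressed as percent of basal; mean ± SEM of 10 experiments.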

Rattus norvegicus [3] = test: Antihypertensive activity in Wistar rat assessed as normalization of L-NAME-induced aorta thickness at 10 mg/kg/day, po for 4 weeks; type: functional, organism-based
In short: (§2)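 L-NAME (20 mg/kg/day, drinking water, 8 weeks) hypertensive two-month-old male Wistar rats; treatments in drinking water daily for the last 4 weeks. Systolic pressure by tail-cuff in conscious animals. At sacrifice heart weighed (corrected to body weight); aortic rings from descending thoracic aorta, formaldehyde-flushed, media thickness by planimetry. Mean ± SEM of 10 rats.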

Rattus norvegicus [4] = test: Antihypertensive activity in L-NAME-induced Wistar rat assessed as decrease in blood AST level at 30 mg/kg/day, po for last 4 weeks measured after 8 weeks; type: functional
In short: (§3)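 Two-month-old male Wistar rats given L-NAME in drinking water (20 mg/kg/day) for 8 weeks. From week 4, treatment is given daily in drinking water during 12.00–18.00 h, at the dose stated in the line. Ten rats per group. Sacrificed under halothane between 9.00 and 10.00 h. Serum is measured on an automatic analyzer. Mean ± SEM, nonparametric statistics.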

Rattus norvegicus [5] = test: Antihypertensive activity in L-NAME-induced Wistar rat assessed as decrease in blood Na+ level at 30 mg/kg/day, po for last 4 weeks measured after 8 weeks; type: functional; in short: as §3
Rattus norvegicus [6] = test: Antihypertensive activity in L-NAME-induced Wistar rat assessed as decrease in blood glucose level at 30 mg/kg/day, po for last 4 weeks measured after 8 weeks; type: functional; in short: as §3
Rattus norvegicus [7] = test: Antihypertensive activity in L-NAME-induced Wistar rat assessed as decrease in blood ALT level at 30 mg/kg/day, po for last 4 weeks measured after 8 weeks; type: functional; in short: as §3
Rattus norvegicus [8] = test: Antihypertensive activity in L-NAME-induced Wistar rat assessed as decrease in blood calcium level at 30 mg/kg/day, po for last 4 weeks measured after 8 weeks; type: functional; in short: as §3
Rattus norvegicus [9] = test: Antihypertensive activity in L-NAME-induced Wistar rat assessed as decrease in blood creatinine level at 30 mg/kg/day, po for last 4 weeks measured after 8 weeks; type: functional; in short: as §3
Rattus norvegicus [10] = test: Antihypertensive activity in Wistar rat assessed as normalization of L-NAME-induced collagen 1 level in vessel walls at 30 mg/kg/day, po for 4 weeks in presence of losartan; type: functional, organism-based; in short: as §1
Rattus norvegicus [11] = test: Antihypertensive activity in Wistar rat assessed as normalization of L-NAME-induced heart weight at 30 mg/kg/day, po for 4 weeks in presence of L-NAME; type: functional, organism-based; in short: as §2
Rattus norvegicus [12] = test: Antihypertensive activity in Wistar rat assessed as normalization of L-NAME-induced systolic blood pressure at 30 mg/kg/day, po for 4 weeks; type: functional, organism-based; settings: Artery; in short: as §2
Rattus norvegicus [13] = test: Antihypertensive activity in L-NAME-induced Wistar rat assessed as decrease in blood protein level at 30 mg/kg/day, po for last 4 weeks measured after 8 weeks; type: functional; in short: as §3
Rattus norvegicus [14] = test: Antihypertensive activity in Wistar rat assessed as normalization of L-NAME-induced systolic blood pressure at 10 mg/kg/day, po for 4 weeks; type: functional, organism-based; settings: Artery; in short: as §2
Rattus norvegicus [15] = test: Antihypertensive activity in L-NAME-induced Wistar rat assessed as decrease in blood urea level at 30 mg/kg/day, po for last 4 weeks measured after 8 weeks; type: functional; in short: as §3
Rattus norvegicus [16] = test: Antihypertensive activity in L-NAME-induced Wistar rat assessed as decrease in blood triglyceride level at 30 mg/kg/day, po for last 4 weeks measured after 8 weeks; type: functional; in short: as §3
Rattus norvegicus [17] = test: Antihypertensive activity in L-NAME-induced Wistar rat assessed as decrease in blood […] level at 30 mg/kg/day, po for last 4 weeks measured after 8 weeks; type: functional; in short: as §3
Rattus norvegicus [18] = test: Antihypertensive activity in L-NAME-induced Wistar rat assessed as decrease in blood cholesterol level at 30 mg/kg/day, po for last 4 weeks measured after 8 weeks; type: functional; in short: as §3
Rattus norvegicus [19] = test: Antihypertensive activity in L-NAME-induced Wistar rat assessed as decrease in blood LDH level at 30 mg/kg/day, po for last 4 weeks measured after 8 weeks; type: functional; in short: as §3
Rattus norvegicus [20] = test: Antihypertensive activity in Wistar rat assessed as normalization of L-NAME-induced fibronectin content in vessel walls at 30 mg/kg/day, po for 4 weeks in presence of losartan; type: functional, organism-based; in short: as §1
Rattus norvegicus [21] = test: Plasma concentration in po dosed Wistar rat assessed as losartan level after 4 weeks; type: ADME, organism-based; settings: in vivo, 672 h
In short: (§4)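 Separate groups of Wistar rats dosed in drinking water for 4 weeks (n = 4-6 per group), then sacrificed and plasma analyzed by HPLC-MS/MS (triple quadrupole, electrospray), isocratic MeOH/water with 0.1% formic acid, 40 °C. Two plasma samples per animal; mean ± SEM.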

Rattus norvegicus [22] = test: Plasma concentration in po dosed Wistar rat assessed as EXP-3174 level after 4 weeks; type: ADME, organism-based; settings: in vivo, 672 h; in short: as §4

CCCCc1nc(Cl)c(COC(=O)C2(C)CCc3c(C)c(O)c(C)c(C)c3O2)n1Cc1ccc(-c2ccccc2-c2nnn[nH]2)cc1 (configuration not stated)
Activity (VSMC): 68%
Activity [1]: 0.25 mmol/L

CCCCc1ncc(COC(=O)CCc2ccc(O)c(O)c2)n1Cc1ccc(-c2ccccc2-c2nnn[nH]2)cc1
Activity (Rattus norvegicus [2]): Active
Activity (Rattus norvegicus [3]): inactive
Activity (Rattus norvegicus [4]): 85 IU/L
Activity (VSMC): 60%
Activity (Rattus norvegicus [5]): 151 mmol/L
Activity (Rattus norvegicus [6]): 149 mg/dL
Activity (Rattus norvegicus [7]): 25 IU/L
Activity (Rattus norvegicus [8]): 8.6 mg/dL
Activity (Rattus norvegicus [9]): 0.43 mg/dL
Activity (Rattus norvegicus [10]): Active
Activity (Rattus norvegicus [11]): Active
Activity (Rattus norvegicus [12]): Active
Activity (Rattus norvegicus [13]): 4.5 g/dL
Activity (Rattus norvegicus [14]): inactive
Activity (Rattus norvegicus [15]): 24 mg/dL
Activity (Rattus norvegicus [16]): 60 mg/dL
Activity [1]: 0.31 mmol/L
Activity (Rattus norvegicus [17]): 4.4 mmol/L
Activity (Rattus norvegicus [18]): 55 mg/dL
Activity (Rattus norvegicus [19]): 600 IU/L
Activity (Rattus norvegicus [20]): Active

CCCCc1ncc(COC(=O)c2cc(OC)c(O)c(OC)c2)n1Cc1ccc(-c2ccccc2-c2nnn[nH]2)cc1
Activity (VSMC): 66%
Activity [1]: 0.31 mmol/L

CCCCc1nc(Cl)c(CO)n1Cc1ccc(-c2ccccc2-c2nn[nH]n2)cc1 [LOSARTAN]
concentration (Rattus norvegicus [21]): 24.4 nM
concentration (Rattus norvegicus [22]): 39 nM
